Data taken from ChEMBL document CHEMBL2396529, “Synthesis and anticancer mechanism investigation of dual Hsp27 and tubulin inhibitors” (J Med Chem, 2013).

Test system: SK-BR-3
Assay: Antiproliferative activity against human SKBR3 cells after 48 hrs by MTT assay
Format: functional, cell-based
Details: SK-BR-3, 48 h
In short: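 MTT assay on SKBR-3 cells (RPMI 1640, 10% heat-inactivated FBS, 37 °C, 5% CO2), seeded 24 h before dosing, then exposed 48 h to a concentration series in DMSO (final ≤0.1%) with vehicle-matched controls. Afterwards 0.5 mg/mL MTT for 2 h, formazan dissolved in DMSO, A570 read, six replicates. IC50 from nonlinear regression.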

Structure (SMILES) | IC50
COc1ccc(C(=O)Nc2ccc(N(C)S(C)(=O)=O)c(OCc3cc(Cl)ccc3Cl)c2)cc1OC | 3730 nM
COc1ccc(OC)c(COc2cc(NC(=O)c3ccc(Br)cc3)ccc2NS(C)(=O)=O)c1 | 9.58 nM
COc1ccc(OC)c(COc2cc(NC(=O)c3ccc4ccccc4c3)ccc2NS(C)(=O)=O)c1 | 13.3 nM
COc1ccc(C(=O)Nc2ccc(N(C)S(C)(=O)=O)c(OCc3cc(C(F)(F)F)ccc3C)c2)cc1 | 2030 nM
Cc1ccc(C)c(COc2cc(NC(=O)c3ccc(Br)cc3)ccc2N(C)S(=O)(=O)C(F)(F)F)c1 | 36400 nM
COc1ccc(C(=O)Nc2ccc(NS(C)(=O)=O)c(OCc3cc(OC)ccc3OC)c2)cc1 | 13.4 nM
CCCCCCOc1cc(NC(=O)c2ccc(I)cc2)ccc1N(C)S(C)(=O)=O | 12700 nM
COc1ccc(C(=O)Nc2ccc(N(C)S(C)(=O)=O)c(OCc3cc(Cl)ccc3Cl)c2)cc1 | 490 nM
Cc1ccc(C(F)(F)F)cc1COc1cc(NC(=O)c2ccc(I)cc2)ccc1N(C)S(C)(=O)=O | 3500 nM
Cc1ccc(C(F)(F)F)cc1COc1cc(NC(=O)c2ccc3ccccc3c2)ccc1N(C)S(C)(=O)=O | 18400 nM
COc1ccc(C(=O)Nc2ccc(N(C)S(C)(=O)=O)c(OCc3cc(C(F)(F)F)ccc3C)c2)cc1OC | 16900 nM
Cc1ccc(C(F)(F)F)cc1COc1cc(NC(=O)c2ccc(Br)cc2)ccc1N(C)S(C)(=O)=O | 9490 nM
CCCCCCOc1cc(NC(=O)c2ccc(Br)cc2)ccc1N(C)S(C)(=O)=O | 39900 nM
CCCCCCOc1cc(NC(=O)c2ccc(OC)c(OC)c2)ccc1N(C)S(C)(=O)=O | 100000 nM
COc1ccc(OC)c(COc2cc(NC(=O)c3ccc(OC)c(OC)c3)ccc2NS(C)(=O)=O)c1 | 11 nM
Cc1ccc(C)c(COc2cc(NC(=O)c3ccc(I)cc3)ccc2N(C)S(=O)(=O)C(F)(F)F)c1 | 13500 nM
COc1ccc(OC)c(COc2cc(NC(=O)c3ccc(OC)c(OC)c3)ccc2N(C)S(C)(=O)=O)c1 | 2.61 nM
CN(c1ccc(NC(=O)c2ccc(I)cc2)cc1OCc1cc(Cl)ccc1Cl)S(C)(=O)=O | 660 nM
CCCCCCOc1cc(NC(=O)c2ccc3c(c2)OCO3)ccc1N(C)S(C)(=O)=O | 28800 nM
Cc1ccc(C)c(COc2cc(NC(=O)c3ccc4ccccc4c3)ccc2N(C)S(=O)(=O)C(F)(F)F)c1 | 41400 nM
CCCCCCOc1cc(NC(=O)c2ccc(OC)cc2)ccc1N(C)S(C)(=O)=O | 20000 nM
CN(c1ccc(NC(=O)c2ccc3ccccc3c2)cc1OCc1cc(Cl)ccc1Cl)S(C)(=O)=O | 2210 nM
CN(c1ccc(NC(=O)c2ccc(Br)cc2)cc1OCc1cc(Cl)ccc1Cl)S(C)(=O)=O | 2290 nM

Results, then the molecule that gave them:

IC50 | Structure (SMILES)
14700 nM | Cc1ccc(C(F)(F)F)cc1COc1cc(NC(=O)c2ccc3c(c2)OCO3)ccc1N(C)S(C)(=O)=O
510 nM | COc1ccc(OC)c(COc2cc(NC(=O)c3ccc(I)cc3)ccc2N(C)S(=O)(=O)C(F)(F)F)c1
470 nM | COc1ccc(OC)c(COc2cc(NC(=O)c3ccc(Br)cc3)ccc2N(C)S(=O)(=O)C(F)(F)F)c1
35.2 nM | COc1ccc(OC)c(COc2cc(NC(=O)c3ccc4c(c3)OCO4)ccc2NS(C)(=O)=O)c1
710 nM | COc1ccc(OC)c(COc2cc(NC(=O)c3ccc4c(c3)OCO4)ccc2N(C)S(=O)(=O)C(F)(F)F)c1
2850 nM | CN(c1ccc(NC(=O)c2ccc3c(c2)OCO3)cc1OCc1cc(Cl)ccc1Cl)S(C)(=O)=O
110 nM | COc1ccc(C(=O)Nc2ccc(N(C)S(=O)(=O)C(F)(F)F)c(OCc3cc(OC)ccc3OC)c2)cc1
39300 nM | COc1ccc(C(=O)Nc2ccc(N(C)S(=O)(=O)C(F)(F)F)c(OCc3cc(C)ccc3C)c2)cc1OC
550 nM | COc1ccc(OC)c(COc2cc(NC(=O)c3ccc(OC)c(OC)c3)ccc2N(C)S(=O)(=O)C(F)(F)F)c1
21800 nM | Cc1ccc(C)c(COc2cc(NC(=O)c3ccc4c(c3)OCO4)ccc2N(C)S(=O)(=O)C(F)(F)F)c1
3.51 nM | COc1ccc(OC)c(COc2cc(NC(=O)c3ccc(Br)cc3)ccc2N(C)S(C)(=O)=O)c1
200 nM | COc1ccc(OC)c(COc2cc(NC(=O)c3ccc4ccccc4c3)ccc2N(C)S(=O)(=O)C(F)(F)F)c1
